Measured values: ChEMBL document CHEMBL1687926, “14-Aminocamptothecins: their synthesis, preclinical activity, and potential use for cancer treatment” (J Med Chem, 2011)
Values joined by “and” are separate entries in the source; they are usually repeats but may differ in a detail not shown here. Equal values may be shown once.

Tests used:
[1] = system: NCI-H460; assay: Cytotoxicity against human H460 cells after 72 hrs by alamar blue assay; type: functional, cell-based; conditions: Homo sapiens, NCI-H460, 72 h
Procedure, shortened: (§1)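 Cells seeded at 4 × 10³ per well and grown 24 h. Compounds dissolved in DMSO and diluted in medium to final concentrations, then incubated 72 h at 37 °C, 5% CO₂. Viable cells read by AlamarBlue; IC₅₀ taken as the concentration giving 50% growth inhibition.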

[2] = system: PC-3; assay: Cytotoxicity against human PC3 cells after 72 hrs by alamar blue assay; type: functional, cell-based; conditions: PC-3, 72 h; procedure, shortened: as §1
[3] = system: HT-29; assay: Cytotoxicity against human HT-29 cells after 72 hrs by alamar blue assay; type: functional, cell-based; conditions: HT-29, 72 h; procedure, shortened: as §1
[4] = system: SK-MEL-2; assay: Cytotoxicity against human SK-MEL-2 cells after 72 hrs by alamar blue assay; type: functional, cell-based; conditions: SK-MEL-2, 72 h; procedure, shortened: as §1
[5] = system: A-375; assay: Cytotoxicity against human A375 cells after 72 hrs by alamar blue assay; type: functional, cell-based; conditions: A-375, 72 h; procedure, shortened: as §1
[6] = system: Malme-3M; assay: Cytotoxicity against human MALME-3M cells after 72 hrs by alamar blue assay; type: functional, cell-based; procedure, shortened: as §1
[7] = system: DU-145; assay: Cytotoxicity against human DU145 cells after 72 hrs by alamar blue assay; type: functional, cell-based; conditions: DU-145, 72 h; procedure, shortened: as §1
[8] = system: LNCaP; assay: Cytotoxicity against human LNCAP cells after 72 hrs by alamar blue assay; type: functional, cell-based; procedure, shortened: as §1
[9] = system: IGROV-1; assay: Cytotoxicity against human IGROV1 cells after 72 hrs by alamar blue assay; type: functional, cell-based; conditions: IGROV-1, 72 h; procedure, shortened: as §1
[10] = system: NCI-H460; assay: Cytotoxicity against human H460 cells after 72 hrs by alamar blue assay in presence of 40 mg/ml HSA; type: functional, cell-based; conditions: NCI-H460, 72 h
Procedure, shortened: (§2)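 H460 cells seeded at 4 × 10³ per well and grown 24 h. Compounds then cocultured with cells for 72 h at 37 °C, with or without 40 mg/mL human serum albumin. Viability read by AlamarBlue; IC₅₀ = 50% growth inhibition. Ratio compares the IC₅₀ with HSA to the IC₅₀ without.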

[11] = system: NCI-H460; assay: Ratio IC50 for human H460 cells after 72 hrs in presence of 40 mg/ml HSA to IC50 for human H460 cells after 72 hrs; type: functional; procedure, shortened: as §2
[12] = Cytotoxicity against human MESSA cells after 72 hrs by alamar blue assay; type: functional, cell-based; conditions: MES-SA; procedure, shortened: as §1
[13] = Cytotoxicity against human MES-SA/Dx5 cells overexpressing MDR1 after 72 hrs by alamar blue assay; type: functional, cell-based; conditions: MES-SA/Dx5, 72 h; procedure, shortened: as §1
[14] = system: NCI-H69; assay: Cytotoxicity against human H69 cells after 72 hrs by alamar blue assay; type: functional, cell-based; conditions: NCI-H69, 72 h; procedure, shortened: as §1
[15] = Resistance ratio of IC50 for human MES-SA/Dx5 cells overexpressing MDR1 after 72 hrs to IC50 for human MESSA cells after 72 hrs; type: functional
Procedure, shortened: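 Cytotoxicity compared in MDR1-overexpressing lines and their parental wild-type lines. 72 h exposure at 37 °C, viability by AlamarBlue, IC₅₀ at 50% growth inhibition. Resistance ratio = IC₅₀ in overexpressing line / IC₅₀ in parental line.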

[16] = Cytotoxicity against human bone marrow cell by CFU-GM assay; type: cell-based
[17] = Cytotoxicity against mouse bone marrow cell by CFU-GM assay; type: cell-based
Procedure, shortened: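 CFU-GM colony assay on normal human bone marrow (thawed) or mouse femoral marrow (freshly extracted). Human colonies scored after 16-18 days. IC₅₀ taken from triplicate assays.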

[18] = Ratio of IC50 for mouse bone marrow cell to IC50 for human bone marrow cell; type: cell-based; conditions: bone marrow cells
Procedure, shortened: (§3)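 CFU-GM colony assay in triplicate at 2 × 10⁴ cells per culture, using thawed normal human bone marrow or fresh mouse femoral marrow. Colonies were scored after 16-18 days. The IC50 or IC90 from each species gave the mouse/human ratio.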

[19] = Ratio of IC90 for mouse bone marrow cell to IC90 for human bone marrow cell; type: ADME, cell-based; conditions: bone marrow cells; procedure, shortened: as §3
[20] = system: NCI-H460; assay: Antitumor activity against human H460 cells xenografted in nu/nu mouse assessed as tumor growth inhibition at 2 mg/kg, po QD for 5 days followed by 2days without treatment for 2 weeks; type: functional; set-up: scale not given: the % may be the effect or the level left
Procedure, shortened: (§4)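 Nude mice (nu/nu), females, or males for the prostate model, 4-6 weeks old, implanted sc in the flank with tumor cells (H460 at 1 × 10⁶). Groups of 10 were randomized at 100-150 mm³. Dosing was oral gavage in 5% DMSO/5% Tween 80/1% CMC in water, QD 5 days on/2 off per cycle, for 2 cycles (H460, PC-3) or 4 cycles (HT29). Tumor volume (length × width²/2) and body weight were measured twice weekly.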

[21] = system: NCI-H460; assay: Antitumor activity against human H460 cells xenografted in nu/nu mouse assessed as tumor growth delay at 2 mg/kg, po QD for 5 days followed by 2days without treatment for 2 weeks; type: functional; procedure, shortened: as §4
[22] = system: PC-3; assay: Antitumor activity against human PC3 cells xenografted in nu/nu mouse assessed as tumor growth inhibition at 2 mg/kg, po QD for 5 days followed by 2days without treatment for 2 weeks; type: functional; set-up: scale not given: the % may be the effect or the level left; procedure, shortened: as §4
[23] = system: PC-3; assay: Antitumor activity against human PC3 cells xenografted in nu/nu mouse assessed as tumor growth delay at 2 mg/kg, po QD for 5 days followed by 2days without treatment for 2 weeks; type: functional; procedure, shortened: as §4
[24] = system: Mus musculus; assay: Toxicity in nu/nu mouse assessed as body weight loss at 2 mg/kg, po QD for 5 days followed by 2 days without treatment for 2 weeks; type: organism-based; set-up: dose 2 mg/kg, route oral; conditions: in vivo; procedure, shortened: as §4
[25] = system: Mus musculus; assay: Toxicity in nu/nu mouse assessed as body weight loss at 2 mg/kg, po QD for 5 days followed by 4 days without treatment for 2 weeks; type: organism-based; set-up: dose 2 mg/kg, route oral; conditions: in vivo
[26] = system: H69AR; assay: Cytotoxicity against human H69AR cells overexpressing MRP1 after 72 hrs by alamar blue assay
[27] = Resistance ratio of IC50 for human H69AR cells overexpressing MRP1 after 72 hrs s to IC50 for human H69 cells after 72 hrs
[28] = system: HT-29; assay: Antitumor activity against human HT-29 cells xenografted in nu/nu mouse assessed as tumor growth delay at 2 mg/kg, po QD for 5 days
[29] = system: HT-29; assay: Antitumor activity against human HT-29 cells xenografted in nu/nu mouse assessed as tumor growth inhibition at 2 mg/kg, po QD for 5 days; set-up: scale not given: the % may be the effect or the level left

CC[C@@]1(O)C(=O)OCc2c1cc1n(c2=O)Cc2cc3c(CN(C)C)c(O)ccc3nc2-1 [TOPOTECAN]
IC50 [1]: 45 nM | IC50 [2]: 45 nM | IC50 [3]: > 1000 nM | IC50 [4]: 140 nM | IC50 [5]: 13 nM | IC50 [6]: 1000 nM | IC50 [7]: 1000 nM | IC50 [8]: 9 nM | IC50 [9]: 160 nM | IC50 [10]: 110 nM | Ratio [11]: 2 | IC50 [12]: 4 nM | IC50 [13]: 33 nM | IC50 [14]: 6 nM | Ratio [15]: 8 | IC50 ([16]; Homo sapiens, Bone marrow cell): 8 nM | IC90 ([16]; human, bone marrow cells): 50 nM | IC50 [17]: 130 nM | selectivity ratio [18]: 16 | selectivity ratio [19]: 14 | Activity [20]: 46% | Time [21]: 5 days | Activity [22]: 79% | Time [23]: 21 days | Activity [24]: 9% | Activity [25]: 0% and 1% | IC50 [26]: > 300 nM | Ratio [27]: >47 | Time [28]: 16 days | Activity [29]: 70%
